Measured values reported in ChEMBL document CHEMBL4387722.

Tests used:
[1] = test system: Mycobacterium tuberculosis; test: Antitubercular activity against Mycobacterium tuberculosis H37Rv after 5 days at 200 uM relative to control; format: functional; details: 120 h
How it was run: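 M. tuberculosis grown in liquid culture with compound at a fixed 200 μM for 5 days. Growth inhibition expressed as percent of control.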

E. coli GroEL/ES [2] = target: T1, E. coli GroEL/ES (Escherichia coli, UniProt P0A6F5); test: Inhibition of Escherichia coli GroEL expressed in Escherichia coliDH5alpha/Escherichia coli GroES expressed in Escherichia coli BL21 (DE3) assessed as reduction in GroEL/GroES-mediated denatured pig heart mitochondrial MDH refolding by measuring MDH enzyme activity using sodium mesoxalate as substrate after 20 to 40 mins by spectrometric analysis
T1 sequence (P0A6F5 whole entry, looked up): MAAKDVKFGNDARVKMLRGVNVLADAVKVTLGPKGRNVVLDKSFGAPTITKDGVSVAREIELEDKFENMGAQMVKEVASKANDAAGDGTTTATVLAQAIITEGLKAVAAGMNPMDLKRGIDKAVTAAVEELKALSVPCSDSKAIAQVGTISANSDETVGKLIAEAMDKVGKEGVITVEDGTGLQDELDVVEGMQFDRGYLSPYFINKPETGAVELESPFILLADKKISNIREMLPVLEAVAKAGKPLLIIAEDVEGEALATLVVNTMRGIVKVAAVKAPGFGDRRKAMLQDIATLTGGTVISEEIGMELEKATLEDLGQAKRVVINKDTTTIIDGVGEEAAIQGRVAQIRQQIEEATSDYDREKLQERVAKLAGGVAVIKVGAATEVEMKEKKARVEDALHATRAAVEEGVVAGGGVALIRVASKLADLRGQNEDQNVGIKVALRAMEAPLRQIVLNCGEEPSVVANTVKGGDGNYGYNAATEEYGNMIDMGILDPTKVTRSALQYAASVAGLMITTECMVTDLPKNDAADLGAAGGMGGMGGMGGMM

[3] = Cytotoxicity against human THLE3 cells assessed as reduction in cell viability after 48 hrs by Alamar blue assay; format: cell-based
How it was run: (§1)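 Alamar Blue viability read-out. Human liver (THLE-3) and kidney (HEK 293) cells incubated with compound for 48 h. Tested in dose-response to derive CC50.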

[4] = target: T2, Tyrosine-protein phosphatase non-receptor type 5 (Homo sapiens, UniProt P54829); test: Inhibition of human PTPN5 expressed in Escherichia coli Rosetta 2 (DE3) using pNPP as substrate after 45 mins by spectrophotometric method
T2 sequence (P54829 whole entry): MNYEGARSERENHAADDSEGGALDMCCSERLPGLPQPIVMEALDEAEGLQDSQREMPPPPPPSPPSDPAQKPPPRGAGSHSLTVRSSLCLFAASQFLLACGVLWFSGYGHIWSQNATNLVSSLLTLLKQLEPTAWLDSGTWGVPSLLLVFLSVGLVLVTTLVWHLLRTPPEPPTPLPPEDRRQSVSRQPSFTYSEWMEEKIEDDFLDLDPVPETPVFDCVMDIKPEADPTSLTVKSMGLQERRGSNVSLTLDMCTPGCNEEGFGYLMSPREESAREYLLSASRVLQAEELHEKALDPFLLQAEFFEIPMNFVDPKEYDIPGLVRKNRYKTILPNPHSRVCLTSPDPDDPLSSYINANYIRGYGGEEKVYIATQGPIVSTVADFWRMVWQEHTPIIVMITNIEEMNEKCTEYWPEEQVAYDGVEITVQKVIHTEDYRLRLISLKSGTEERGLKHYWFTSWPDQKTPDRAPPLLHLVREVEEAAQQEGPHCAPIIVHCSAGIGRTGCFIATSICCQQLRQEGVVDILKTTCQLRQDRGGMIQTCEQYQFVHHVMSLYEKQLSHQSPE

[5] = test system: Mycobacterium tuberculosis; test: Antitubercular activity against Mycobacterium tuberculosis H37Rv after 5 days; format: functional, organism-based; details: 120 h
[6] = target: T3, Tyrosine-protein phosphatase non-receptor type 1 (Homo sapiens, UniProt P18031); test: Inhibition of human PTPN1 expressed in Escherichia coli Rosetta 2 (DE3) using pNPP as substrate after 45 mins by spectrophotometric method
T3 sequence (P18031 whole entry): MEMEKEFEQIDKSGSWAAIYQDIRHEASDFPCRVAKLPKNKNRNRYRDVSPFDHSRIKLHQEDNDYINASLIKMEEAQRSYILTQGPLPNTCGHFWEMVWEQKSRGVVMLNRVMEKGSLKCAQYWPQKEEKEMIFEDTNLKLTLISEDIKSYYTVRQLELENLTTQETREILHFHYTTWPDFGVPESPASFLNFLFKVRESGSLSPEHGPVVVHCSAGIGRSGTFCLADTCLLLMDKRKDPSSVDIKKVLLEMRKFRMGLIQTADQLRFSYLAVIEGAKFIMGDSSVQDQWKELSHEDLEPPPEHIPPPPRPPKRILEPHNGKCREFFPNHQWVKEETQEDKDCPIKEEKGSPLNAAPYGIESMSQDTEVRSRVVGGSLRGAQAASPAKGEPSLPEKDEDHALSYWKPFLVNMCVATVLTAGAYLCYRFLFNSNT

E. coli GroEL/ES [7] = target: T1, E. coli GroEL/ES; test: Inhibition of Escherichia coli GroEL expressed in Escherichia coli DH5alpha/Escherichia coli GroES expressed in Escherichia coli BL21 (DE3) assessed as reduction in GroEL/GroES-mediated denatured rhodanese refolding by measuring rhodanese enzyme activity after 45 mins by Fe(SCN)3 dye based spectrometric analysis
[8] = target: T4, Tyrosine-protein phosphatase non-receptor type 2 (Homo sapiens, UniProt P17706); test: Inhibition of human PTPN2 expressed in Escherichia coli Rosetta 2 (DE3) using pNPP as substrate after 45 mins by spectrophotometric method
T4 sequence (P17706 whole entry): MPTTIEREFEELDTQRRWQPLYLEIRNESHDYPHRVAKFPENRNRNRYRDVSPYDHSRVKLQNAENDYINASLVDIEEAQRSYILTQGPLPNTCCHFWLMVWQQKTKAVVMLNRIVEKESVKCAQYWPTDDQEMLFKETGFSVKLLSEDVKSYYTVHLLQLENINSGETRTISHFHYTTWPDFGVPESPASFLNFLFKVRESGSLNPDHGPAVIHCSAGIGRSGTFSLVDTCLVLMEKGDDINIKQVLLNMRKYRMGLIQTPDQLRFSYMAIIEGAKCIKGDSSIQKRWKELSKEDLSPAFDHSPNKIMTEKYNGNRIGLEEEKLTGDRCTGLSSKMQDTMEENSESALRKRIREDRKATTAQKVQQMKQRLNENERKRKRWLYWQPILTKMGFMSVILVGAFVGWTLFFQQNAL

HSP60/HSP10 = HSP60/HSP10 (Homo sapiens, UniProt P10809); test: Inhibition of human HSP60 expressed in Escherichia coli Rosetta 2(DE3)/human HSP10 expressed in Escherichia coli Rosetta 2(DE3) pLysS cells assessed as reduction in HSP60/HSP10-mediated denatured pig heart mitochondrial MDH refolding by measuring MDH enzyme activity using sodium mesoxalate as substrate after 40 to 60 mins by spectrometric analysis
HSP60/HSP10, sequence (P10809 whole entry): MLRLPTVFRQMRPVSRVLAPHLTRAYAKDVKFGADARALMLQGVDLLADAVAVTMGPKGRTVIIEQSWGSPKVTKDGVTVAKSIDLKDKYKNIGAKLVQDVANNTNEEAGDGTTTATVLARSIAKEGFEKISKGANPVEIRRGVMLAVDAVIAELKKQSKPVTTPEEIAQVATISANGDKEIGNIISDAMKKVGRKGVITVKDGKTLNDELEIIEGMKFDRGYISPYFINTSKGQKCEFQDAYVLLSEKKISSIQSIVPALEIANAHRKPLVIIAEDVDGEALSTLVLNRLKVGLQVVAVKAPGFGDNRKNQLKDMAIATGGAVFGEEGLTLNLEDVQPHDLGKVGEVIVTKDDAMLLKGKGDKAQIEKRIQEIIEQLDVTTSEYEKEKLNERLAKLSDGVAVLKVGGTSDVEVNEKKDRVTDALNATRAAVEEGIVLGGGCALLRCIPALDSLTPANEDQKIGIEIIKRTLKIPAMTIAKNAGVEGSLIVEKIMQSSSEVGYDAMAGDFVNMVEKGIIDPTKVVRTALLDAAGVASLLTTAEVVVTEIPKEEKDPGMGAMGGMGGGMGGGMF
HSP60/HSP10, sequence (P61604 whole entry, further chain): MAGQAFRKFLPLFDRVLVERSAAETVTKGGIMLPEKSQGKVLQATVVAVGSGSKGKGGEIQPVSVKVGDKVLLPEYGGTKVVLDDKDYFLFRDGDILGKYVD

[9] = target: T5, Phosphotyrosine protein phosphatase (Mycobacterium tuberculosis, UniProt A0A045ISB3); test: Inhibition of Mycobacterium tuberculosis His-tagged PtpB expressed in Escherichia coli Rosetta 2 (DE3) using pNPP as substrate after 30 mins by spectrophotometric method
T5 sequence (A0A045ISB3 whole entry): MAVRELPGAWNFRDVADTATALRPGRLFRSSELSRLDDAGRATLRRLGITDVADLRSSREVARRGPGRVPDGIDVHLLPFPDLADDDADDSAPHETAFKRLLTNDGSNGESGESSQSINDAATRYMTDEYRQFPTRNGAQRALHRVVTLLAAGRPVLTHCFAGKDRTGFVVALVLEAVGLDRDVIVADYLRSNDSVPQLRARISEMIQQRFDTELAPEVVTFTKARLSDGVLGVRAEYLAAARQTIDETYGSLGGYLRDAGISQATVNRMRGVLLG

[10] = target: T6, Malate dehydrogenase, mitochondrial (Sus scrofa, UniProt P00346); test: Inhibition of refolded pig heart mitochondrial MDH preincubated with Escherichia coli GroEL/GroES for 45 mins using sodium mesoxalate as substrate followed by compound addition and measured after 20 to 30 mins by spectrometric analysis
T6 sequence (P00346 whole entry): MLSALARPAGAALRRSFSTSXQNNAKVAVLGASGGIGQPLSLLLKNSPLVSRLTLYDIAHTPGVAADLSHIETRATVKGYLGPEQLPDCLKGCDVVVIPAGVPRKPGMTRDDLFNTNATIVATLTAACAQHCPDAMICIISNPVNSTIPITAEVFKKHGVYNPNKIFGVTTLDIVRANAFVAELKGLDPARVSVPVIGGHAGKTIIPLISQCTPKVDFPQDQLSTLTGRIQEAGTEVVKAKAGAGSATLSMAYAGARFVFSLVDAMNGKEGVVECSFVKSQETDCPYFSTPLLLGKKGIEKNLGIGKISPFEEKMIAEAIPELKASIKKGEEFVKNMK

[11] = Inhibition of refolded rhodanese (unknown origin) preincubated with Escherichia coli GroEL/GroES for 60 mins by measuring rhodanese enzyme activity followed by compound addition by Fe(SCN)3 dye based spectrometric analysis; set-up: species or system Homo sapiens
[12] = Cytotoxicity against human HEK293 cells assessed as reduction in cell viability after 48 hrs by Alamar blue assay; format: cell-based; how it was run: as §1

Row | SMILES | inhibition at 200 µM [1] | IC50 (E. coli GroEL/ES [2]) | CC50 at 48 h [3] | IC50 [4] | EC50 [5] | IC50 [6] | IC50 (E. coli GroEL/ES [7]) | IC50 [8] | IC50 (HSP60/HSP10) | IC50 [9] | IC50 [10] | IC50 [11] | CC50 at 48 h [12]
1 | C=Cc1ccc(S(=O)(=O)Nc2ccc3oc(-c4ccccc4)nc3c2)cc1 | 86% | > 100 µM | 50 µM | 35 µM | 151 µM | 45 µM | 175 µM | 46 µM | > 100 µM | 51 µM | > 63 µM | > 100 µM | 53 µM
2 | C=Cc1ccc(S(=O)(=O)Nc2ccc(-c3nc4ccccc4o3)cc2)cc1 | 73% | 91 µM | 82 µM | 31 µM | > 200 µM | 47 µM | 165 µM | 33 µM | > 100 µM | 52 µM | > 63 µM | > 100 µM | > 100 µM
3 | COc1cccc(S(=O)(=O)Nc2ccc3oc(-c4ccccc4)nc3c2)c1 | 83% | > 100 µM | 37 µM | 44 µM | 162 µM | 86 µM | 220 µM | 87 µM | > 100 µM | > 100 µM | > 63 µM | > 100 µM | 63 µM
4 | O=S(=O)(Nc1ccc2oc(-c3ccccc3)nc2c1)c1cccc(C(F)(F)F)c1 | 41% | 95 µM | 58 µM | 45 µM | – | 83 µM | 180 µM | 76 µM | > 100 µM | 77 µM | > 63 µM | > 100 µM | > 100 µM
5 | O=S(=O)(Nc1ccc(-c2nc3ccccc3o2)cc1)c1ccc(Cl)c(C(F)(F)F)c1 | 18% | 23 µM | 81 µM | 34 µM | – | 28 µM | 67 µM | 28 µM | 12 µM | 29 µM | > 63 µM | > 100 µM | 69 µM
6 | O=S(=O)(Nc1ccc(-c2nc3ccccc3o2)cc1)c1ccccc1F | 8% | > 100 µM | > 100 µM | 70 µM | – | 55 µM | 180 µM | 80 µM | > 100 µM | 85 µM | > 63 µM | > 100 µM | > 100 µM
7 | O=S(=O)(Nc1ccc(-c2nc3ccccc3o2)cc1)c1ccc(Cl)cc1 | 7% | > 100 µM | 81 µM | 36 µM | – | 43 µM | 151 µM | 42 µM | 61 µM | 46 µM | > 63 µM | > 100 µM | > 100 µM
8 | O=[N+]([O-])c1cc(S(=O)(=O)Nc2ccc3oc(-c4ccccc4)nc3c2)ccc1Cl | 1% | 16 µM | 25 µM | 32 µM | – | 35 µM | 18 µM | 40 µM | 17 µM | 33 µM | > 63 µM | > 100 µM | 90 µM
9 | O=S(=O)(Nc1ccc2oc(-c3ccccc3)nc2c1)c1ccc(C(F)(F)F)cc1 | 0% | 64 µM | 49 µM | 27 µM | – | 36 µM | 159 µM | 44 µM | > 100 µM | 26 µM | > 63 µM | > 100 µM | 74 µM
